Data published in ChEMBL document CHEMBL4196230, “Design, Synthesis, and Blood-Brain Barrier Transport Study of Pyrilamine Derivatives as Histone Deacetylase Inhibitors” (ACS Med Chem Lett, 2018).

What was measured:
[1] = Substrate activity at PYSOCA in human CMEC/D3 cells assessed as transporter-mediated drug uptake clearance assessed per mg protein at 37degC; type: ADME, cell-based
Outline: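 Uptake by hCMEC/D3 cells followed over time at 37 °C or 4 °C. Clearance was calculated from the initial linear slope, expressed per mg protein. Mean ± S.E., n = 4.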

[2] = target: T1, Histone deacetylase 8 (Homo sapiens) (UniProt Q9BY41); assay: Inhibition of recombinant human full length C-terminal His-tagged HDAC8 expressed in baculovirus infected insect cells at 30 uM using HDAC class 2a substrate measured after 30 mins by fluorescence assay relative to control
T1 sequence (whole entry): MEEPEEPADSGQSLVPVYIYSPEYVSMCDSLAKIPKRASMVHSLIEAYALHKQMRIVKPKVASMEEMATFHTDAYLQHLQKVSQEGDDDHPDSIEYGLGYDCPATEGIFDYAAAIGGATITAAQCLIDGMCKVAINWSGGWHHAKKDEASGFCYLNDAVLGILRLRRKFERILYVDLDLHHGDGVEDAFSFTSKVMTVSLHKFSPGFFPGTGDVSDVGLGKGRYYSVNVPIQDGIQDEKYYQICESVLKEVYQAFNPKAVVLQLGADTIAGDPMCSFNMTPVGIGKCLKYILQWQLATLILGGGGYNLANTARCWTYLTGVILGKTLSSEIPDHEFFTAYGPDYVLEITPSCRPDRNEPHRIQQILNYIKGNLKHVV

[3] = target: T2, Protein deacetylase HDAC6 (Mus musculus) (UniProt Q9Z2V5); assay: Inhibition of mouse HDAC6 expressed in 293T cells at 100 uM using Ac-KGLGK(Ac)-MCA as substrate measured after 30 mins by fluorescence assay relative to control
T2 sequence (whole entry): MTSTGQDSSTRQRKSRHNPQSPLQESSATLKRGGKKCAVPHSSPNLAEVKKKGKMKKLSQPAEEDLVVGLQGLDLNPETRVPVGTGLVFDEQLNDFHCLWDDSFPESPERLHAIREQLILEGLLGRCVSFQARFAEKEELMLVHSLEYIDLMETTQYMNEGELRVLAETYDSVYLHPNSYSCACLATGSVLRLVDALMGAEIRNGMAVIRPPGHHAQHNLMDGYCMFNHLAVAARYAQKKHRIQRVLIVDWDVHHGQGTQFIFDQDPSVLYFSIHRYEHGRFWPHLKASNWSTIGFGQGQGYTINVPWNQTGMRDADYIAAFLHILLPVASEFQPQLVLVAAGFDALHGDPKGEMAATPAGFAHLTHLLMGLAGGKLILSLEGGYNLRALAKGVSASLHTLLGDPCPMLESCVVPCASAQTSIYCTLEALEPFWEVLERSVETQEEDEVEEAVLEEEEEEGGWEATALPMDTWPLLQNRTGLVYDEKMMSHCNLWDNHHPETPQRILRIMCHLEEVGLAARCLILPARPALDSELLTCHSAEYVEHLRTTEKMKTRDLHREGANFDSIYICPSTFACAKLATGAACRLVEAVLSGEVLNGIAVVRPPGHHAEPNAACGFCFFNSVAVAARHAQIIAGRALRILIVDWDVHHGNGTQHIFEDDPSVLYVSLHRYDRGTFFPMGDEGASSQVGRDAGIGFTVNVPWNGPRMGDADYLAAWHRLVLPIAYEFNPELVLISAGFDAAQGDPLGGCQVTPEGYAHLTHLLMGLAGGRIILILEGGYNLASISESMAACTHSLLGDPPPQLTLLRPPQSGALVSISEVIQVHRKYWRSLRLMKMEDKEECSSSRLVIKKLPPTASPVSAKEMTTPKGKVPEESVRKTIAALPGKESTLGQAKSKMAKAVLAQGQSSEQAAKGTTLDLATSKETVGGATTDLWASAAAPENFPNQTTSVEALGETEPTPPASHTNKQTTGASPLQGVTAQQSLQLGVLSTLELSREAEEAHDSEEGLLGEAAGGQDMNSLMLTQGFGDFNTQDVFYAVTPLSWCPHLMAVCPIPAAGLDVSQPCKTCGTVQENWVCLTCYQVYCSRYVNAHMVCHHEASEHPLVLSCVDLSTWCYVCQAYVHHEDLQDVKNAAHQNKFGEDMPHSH

[4] = target: T3, Protein deacetylase HDAC6 (Homo sapiens) (UniProt Q9UBN7); assay: Inhibition of recombinant human HDAC6 expressed in baculovirus infected insect cells at 30 uM using HDAC substrate 3 measured after 30 mins by fluorescence assay relative to control
T3 sequence (whole entry): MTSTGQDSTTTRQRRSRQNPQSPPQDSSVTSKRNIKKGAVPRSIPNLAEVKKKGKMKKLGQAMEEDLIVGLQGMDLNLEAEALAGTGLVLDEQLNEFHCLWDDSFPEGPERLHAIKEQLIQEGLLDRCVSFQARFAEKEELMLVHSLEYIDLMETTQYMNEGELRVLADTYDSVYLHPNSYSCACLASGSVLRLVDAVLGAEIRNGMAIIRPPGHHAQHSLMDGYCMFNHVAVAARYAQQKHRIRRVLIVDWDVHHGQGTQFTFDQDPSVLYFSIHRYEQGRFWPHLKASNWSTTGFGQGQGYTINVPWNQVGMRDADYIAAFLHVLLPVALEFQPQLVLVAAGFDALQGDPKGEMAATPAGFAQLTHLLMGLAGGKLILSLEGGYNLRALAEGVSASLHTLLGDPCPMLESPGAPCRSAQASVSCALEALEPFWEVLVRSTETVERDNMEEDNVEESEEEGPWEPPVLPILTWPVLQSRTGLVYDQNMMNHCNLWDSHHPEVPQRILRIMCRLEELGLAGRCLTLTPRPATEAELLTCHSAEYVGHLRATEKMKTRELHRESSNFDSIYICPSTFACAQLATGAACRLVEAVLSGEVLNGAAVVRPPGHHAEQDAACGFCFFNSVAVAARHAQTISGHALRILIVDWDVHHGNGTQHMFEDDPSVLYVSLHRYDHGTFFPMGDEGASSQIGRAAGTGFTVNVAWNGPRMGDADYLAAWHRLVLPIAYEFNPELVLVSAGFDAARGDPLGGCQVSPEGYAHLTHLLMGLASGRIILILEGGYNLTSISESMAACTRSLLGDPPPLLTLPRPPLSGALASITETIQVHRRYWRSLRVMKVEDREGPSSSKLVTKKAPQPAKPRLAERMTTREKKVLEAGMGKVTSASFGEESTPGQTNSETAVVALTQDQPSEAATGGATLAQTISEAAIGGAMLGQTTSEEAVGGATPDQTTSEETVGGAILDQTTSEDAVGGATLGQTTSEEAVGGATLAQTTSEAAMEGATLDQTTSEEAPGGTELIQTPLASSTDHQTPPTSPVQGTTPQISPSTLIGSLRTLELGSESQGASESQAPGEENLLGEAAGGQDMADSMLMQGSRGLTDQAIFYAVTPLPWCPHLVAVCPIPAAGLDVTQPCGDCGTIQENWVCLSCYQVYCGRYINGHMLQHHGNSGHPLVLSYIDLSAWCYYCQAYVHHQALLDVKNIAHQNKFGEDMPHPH

[5] = Substrate activity at PYSOCA in human CMEC/D3 cells assessed as transporter-mediated drug uptake measured for 2 mins at 37degC in presence of choline; type: ADME, cell-based

CL [1]: 107 µL/min
inhibition [2]: < 10%
inhibition [3]: 11%
inhibition [4]: < 10%
Activity [5]: Active
Structure (SMILES): COc1ccc(CN(CCN(C)C)c2ccc(C(=O)Nc3ccccc3N)cn2)cc1
